The target in experiment [1] is T1, WT mouse TRPV3 (Mus musculus, UniProt Q8K424).
T1 sequence (Q8K424 1-791): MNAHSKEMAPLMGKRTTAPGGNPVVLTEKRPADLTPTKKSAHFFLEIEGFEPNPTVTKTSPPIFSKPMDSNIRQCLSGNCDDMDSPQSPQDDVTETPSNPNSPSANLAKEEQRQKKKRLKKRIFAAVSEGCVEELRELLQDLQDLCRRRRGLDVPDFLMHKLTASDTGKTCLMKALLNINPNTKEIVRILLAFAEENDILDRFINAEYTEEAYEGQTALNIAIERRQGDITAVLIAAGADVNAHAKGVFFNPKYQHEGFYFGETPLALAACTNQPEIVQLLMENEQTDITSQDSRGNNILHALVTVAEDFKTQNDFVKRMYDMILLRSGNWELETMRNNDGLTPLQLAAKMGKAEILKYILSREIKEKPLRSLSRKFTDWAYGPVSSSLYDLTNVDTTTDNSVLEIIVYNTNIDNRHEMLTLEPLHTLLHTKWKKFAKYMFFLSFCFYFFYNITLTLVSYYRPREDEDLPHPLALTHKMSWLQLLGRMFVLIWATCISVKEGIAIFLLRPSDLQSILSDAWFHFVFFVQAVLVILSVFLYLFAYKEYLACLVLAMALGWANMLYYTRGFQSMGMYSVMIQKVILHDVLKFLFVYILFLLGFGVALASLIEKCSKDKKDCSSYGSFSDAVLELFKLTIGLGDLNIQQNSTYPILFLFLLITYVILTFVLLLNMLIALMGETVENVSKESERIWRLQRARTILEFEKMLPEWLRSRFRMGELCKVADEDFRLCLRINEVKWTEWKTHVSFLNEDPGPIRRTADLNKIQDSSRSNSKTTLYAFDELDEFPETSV
As to the kind of experiment: whole-cell voltage-clamp recording in transfected HEK293 cells. Type of experiment: cell-based. To be noted: 300 µM carvacrol; for repeated stimulations needed to approach the maximal response: 30-s applications. A digest of the protocol:
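Sensitization by intracellular pH: 300 µM carvacrol was applied repeatedly in whole-cell mode to HEK293 cells expressing mouse TRPV3. External solution was pH 7.4, nominally Ca2+-free. pHi was set to 7.2, 6.5 or 6.0 by CsCl/EGTA pipette solutions. The stimulation reaching maximal response was noted. Temperature was 22–24°C.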

The target of experiment [2] is T2, TRPV3 E682Q/E689Q/D727N (QQN) (Mus musculus, UniProt Q8K424, D727N/E682Q/E689Q).
T2 sequence (Q8K424 1-791 E682Q/E689Q/D727N): T1 sequence (Q8K424 1-791) with E682Q, E689Q, D727N
Nature of the experiment: cell-based Ca2+ assay. A digest of the protocol: (§1)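 Mouse TRPV3 (WT or mutant) was transfected into HEK293 cells in 96-well plates. Cells were loaded with 5 µM Fluo-4/AM, 0.02% Pluronic F-127 and 0.1% BSA in HEPES ECS (pH 7.4) at 37°C for 60 min, with 2 mM probenecid throughout. 2-APB was added once per well in ECS, or in Mes acidic solution giving final pH 5.6. AUC was normalized to the plate maximum, and EC50 at each pH came from a Hill fit.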

A further experiment has as its target T3, TRPV3 E689Q/D727N (Mus musculus, UniProt Q8K424, D727N/E689Q).
T3 sequence (Q8K424 1-791 E689Q/D727N): T1 sequence (Q8K424 1-791) with E689Q, D727N
As to the kind of experiment: cell-based Ca2+ assay. A digest of the protocol:
(§2)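 Ca2+ plate assay with FlexStation in HEK293 cells transiently expressing mutant mouse TRPV3. Fluo-4/AM loading was 5 µM for 60 min at 37°C in pH 7.4 ECS with probenecid; cells were then washed. Agonist was delivered robotically at varied concentrations, each well dosed once. Read-out was ex 494/em 525 nm at 0.67 Hz. AUC was normalized to the plate maximum, and EC50 was obtained by Hill fitting.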

In experiment [3] the target is T2, TRPV3 E682Q/E689Q/D727N (QQN). Nature of the experiment: whole-cell voltage-clamp recording in transfected HEK293 cells. The class given is cell-based.
The target in a further experiment is T4, TRPV3 E682Q/D727N (Mus musculus, UniProt Q8K424, D727N/E682Q).
T4 sequence (Q8K424 1-791 E682Q/D727N): T1 sequence (Q8K424 1-791) with E682Q, D727N
Nature of the experiment: cell-based Ca2+ assay. A digest of the protocol:
as §2

The test system of experiment [4] is TRPV3 C-terminal double and triple mutants (E682Q, E689Q, D727N combinations). As to the kind of experiment: cell-based Ca2+ assay. Further details: species or system mouse. Particulars: pH 7.4 vs pH 5.6. A digest of the protocol: as §1
Experiment [5] has as its target T1, WT mouse TRPV3. As to the kind of experiment: cell-based Ca2+ assay. Particulars: pH 7.4 vs pH 5.6. The essentials: as §1
The next experiment concerns the target T5, TRPV3 E631A (Mus musculus, UniProt Q8K424, E631A).
T5 sequence (Q8K424 1-791 E631A): T1 sequence (Q8K424 1-791) with E631A
As to the kind of experiment: whole-cell voltage-clamp recording in transfected HEK293 cells. Type of experiment: cell-based. Particulars: n = 3. The essentials:
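Whole-cell clamp at 22–24°C of HEK293 cells transiently expressing mutant mouse TRPV3. Pipette: 140 mM CsCl, 1 EGTA, pH 7.2. Bath: nominally Ca2+-free. 30 µM 2-APB was perfused at pHe 7.4, then in pH 5.0 Mes-buffered solution. Ramps ran −100 to +100 mV over 200 ms every second from 0 mV holding. Current ratio pHe 5.0/7.4 was taken at ±100 mV.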

SMILES strings stand for the structures. Where a chain is given by its changes, count along the chain named. Some results are limits rather than exact numbers.

Data on two compounds can be found in PMC7745752 (The Journal of General Physiology, 2020).

As to `Cc1ccc(C(C)C)cc1O` [carvacrol], the “repeated stimulations needed to approach the maximal response” value at WT mouse TRPV3 [1] (pHi 6.0, external pH 7.4) is on record as “five”; on WT mouse TRPV3 [1] (pHi 7.2, external pH 7.4), about 14. In addition, at WT mouse TRPV3 [1] (presensitized cells, +80 mV, nominally Ca2+-free bath), the “decrease of carvacrol-evoked TRPV3 current by pH 5.5 compared with pH 7.4” value was about 50%. Moreover, the values for the EC50 (in experiment [2]; on TRPV3 E689Q/D727N; at TRPV3 E682Q/D727N) were 119 ± 7.6 µM, 60.2 ± 3.2 µM and 197 ± 7.8 µM, respectively. Besides, the “stimulation at which the highest level of response was reached” value in experiment [3] (300 µM carvacrol, 30-s applications, pHi 7.2, external pH 7.4) is on record as “first stimulation”.
As to `NCCOB(c1ccccc1)c1ccccc1` [2-APB, 2-aminoethoxydiphenyl borate], the “ratio for 2-APB EC50 values obtained at pH 7.4 and pH 5.6” value in experiment [4] is reported as under 4.6; in experiment [2] (pH 7.4 vs pH 5.6), 0.92; on WT mouse TRPV3 [5] it was about 15. Also, the “5.0:7.4 pH ratio of 2-APB-evoked current” value on TRPV3 E631A (+100 mV) worked out at 0.98 ± 0.09; at TRPV3 E631A (−100 mV), 1.02 ± 0.03. Further, the “delay in current development after the addition of 2-APB” value in experiment [3] (5 µM 2-APB, pHe 6.5, nominally Ca2+-free bath) is about 30 s.

In general, EC50 refers to the concentration that produces a half-maximal response. Low values mean greater potency, high ones weaker potency.
